E-sel inducer: induces E-selectin expression in human endothelial cells | P16581 | HUVEC E-selectin immunofluorescence imaging; normalized: neutral wells 0, TNF-alpha wells 100 | activation, % at 7.58 µM | 260,000 compounds, 0.37% hits | AID 686992;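 active = mean E-selectin-positive cell signal at least 10% of the positive control, reached in at least 60% of replicates, without over 20% cell loss; inconclusive = no rule given, readout overlaps actives, possibly toxicity-flagged; inactive = the rest, including those meeting only one limit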
Target sequence (P16581 whole entry, looked up): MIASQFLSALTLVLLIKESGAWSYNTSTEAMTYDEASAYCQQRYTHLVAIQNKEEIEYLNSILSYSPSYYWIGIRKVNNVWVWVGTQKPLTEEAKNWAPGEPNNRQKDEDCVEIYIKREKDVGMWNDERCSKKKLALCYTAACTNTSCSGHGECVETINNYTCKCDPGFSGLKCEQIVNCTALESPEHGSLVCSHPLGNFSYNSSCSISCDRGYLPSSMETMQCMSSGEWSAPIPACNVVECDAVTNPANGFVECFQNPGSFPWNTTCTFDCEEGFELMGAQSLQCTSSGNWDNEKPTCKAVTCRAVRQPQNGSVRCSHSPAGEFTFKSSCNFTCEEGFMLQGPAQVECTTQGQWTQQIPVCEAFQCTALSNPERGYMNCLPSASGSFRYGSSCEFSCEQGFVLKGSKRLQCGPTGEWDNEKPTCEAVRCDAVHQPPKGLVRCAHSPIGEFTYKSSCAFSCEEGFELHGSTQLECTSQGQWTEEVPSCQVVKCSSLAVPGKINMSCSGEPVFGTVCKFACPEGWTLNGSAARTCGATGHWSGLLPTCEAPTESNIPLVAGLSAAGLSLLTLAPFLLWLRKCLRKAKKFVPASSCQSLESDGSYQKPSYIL
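assay system = HUVEC, human umbilical vein endothelial cells | input = 3,000 HUVEC seeded per well | medium = EGM-2 growth medium on 0.1% gelatin-coated wells | dosing = one compound dose added by pin transfer | signal = immunofluorescence imaging | read-out basis = % PE-positive cells | control set = TNF-alpha, DMSO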
DENV2 CPE rescue: protects cells from dengue virus 2 cytopathic effect. CPE inhibition, % at 9.99 µM. DENV2-infected cells, cytopathic effect rescue, plate reader. 350,000 compounds, 1.7% hits. AID 651640; in the data active = CPE inhibition above about 20%, passing the limit was not always enough; inconclusive = no clear call, values can overlap the other calls; tested in BHK-21 cells
SIRT5 inh: blocks human SIRT5 desuccinylation of peptide; AID 652115; 330,000 compounds, 1.1% hits; Purified SirT5, succinyl-peptide AMC, trypsin-coupled fluorescence; Q9NXA8; inhibition, % at 15 µM; in the data active = inhibition above about 15%; inconclusive = no clear call, values can overlap the other calls
A number is an active result; ! = not active in a repeat. Most compounds without a hit are left out; they make up all but 2.9% or so of the library.

`COc1ccc(S(=O)(=O)N(C)C[C@@H]2OCCCC[C@H](C)Oc3ccc(NS(C)(=O)=O)cc3C(=O)N([C@@H](C)CO)C[C@H]2C)cc1` gave E-sel inducer inactive, DENV2 CPE rescue inactive and SIRT5 inh inactive.
Screening COc1ccc(NC(=O)N2CCCCN3[C@H](CO)[C@@H](c4ccc(-c5ccccc5C)cc4)[C@@H]3C2)cc1 returned E-sel inducer inactive, DENV2 CPE rescue inactive and SIRT5 inh inactive.
`CCOC(=O)c1ccc(NC(=O)c2sc3nc(N4CCOCC4)c4c(c3c2N)CCCC4)cc1` gave E-sel inducer inactive, DENV2 CPE rescue inactive and SIRT5 inh inactive.
CC(=O)/C(=N/Nc1ccc(C)cc1)Sc1nnc(CCc2ccccc2)n1-c1ccccc1 was read as DENV2 CPE rescue inactive and SIRT5 inh inactive.
C=CCN=c1scc(-c2ccc3c(c2)NC(=O)CO3)n1/N=C(\C)c1ccccn1 was read as E-sel inducer inactive and DENV2 CPE rescue inactive.
For COc1ncnc2c1ncn2CCCN1CCN(c2ccccn2)CC1 the results were E-sel inducer inactive, DENV2 CPE rescue inactive and SIRT5 inh 28.
For O=C(NCCc1ccncc1)Nc1ccc(Cl)c(Cl)c1 the results were SIRT5 inh inactive.
For COc1ccc(S(=O)(=O)Nc2ccc3c(c2)C(=O)N([C@@H](C)CO)C[C@@H](C)[C@H](CN(C)Cc2ccc(-c4ccccc4)cc2)O3)cc1 the results were E-sel inducer inactive, DENV2 CPE rescue inactive and SIRT5 inh 21.
Nc1cccc(Oc2ccc3c(c2)C(=O)N(CC2CCCO2)C3=O)c1 (stereo not drawn) was read as E-sel inducer inactive and DENV2 CPE rescue inactive.
For COc1ccc(/C=C/c2c([N+](=O)[O-])c(=O)n(C)c(=O)n2C)c(OC)c1OC the results were DENV2 CPE rescue inactive and SIRT5 inh inactive.
`COc1ccc2c(c1OC)C(=O)OC2Nc1nc(-c2cc3cc([N+](=O)[O-])ccc3oc2=O)cs1` (stereo not drawn) gave DENV2 CPE rescue inconclusive and SIRT5 inh inactive.
For COC(=O)c1c(-c2ccc(OC)cc2)oc2ccc(-c3cc(OC)c(OC)c(OC)c3)cc12 the results were E-sel inducer inactive, DENV2 CPE rescue inactive and SIRT5 inh 23.
Screening CCOC1=C2CN(S(=O)(=O)c3ccc(C)cc3)[C@H](c3cccc(Cl)c3)C[C@@H]2N(S(=O)(=O)c2ccccc2[N+](=O)[O-])[C@H](c2ccccc2)C1 returned E-sel inducer inactive, DENV2 CPE rescue inactive and SIRT5 inh inactive.
For CO[C@H](CN(C)S(=O)(=O)c1ccc(C)cc1)[C@@H](C)CN(C(=O)Nc1ccccc1F)[C@H](C)CO the results were E-sel inducer inactive, DENV2 CPE rescue 30.5 and SIRT5 inh inactive.
Screening Cc1cc(F)ccc1S(=O)(=O)Nc1ncnc2sccc12 returned E-sel inducer inactive, DENV2 CPE rescue inactive and SIRT5 inh 23.
CN(C)CCNc1ncnc2c1cnn2-c1ccc(Cl)cc1 was read as E-sel inducer inactive and DENV2 CPE rescue 39.7.
`NCC[C@H]1CC[C@H](NC(=O)C2CCCCC2)[C@H](CO)O1` gave E-sel inducer inactive, DENV2 CPE rescue inactive and SIRT5 inh inactive.
For O=C(Nc1ccccc1)c1ccc(CN2CCc3ccccc3C2)cc1 the results were DENV2 CPE rescue inactive and SIRT5 inh inactive.
Screening O=c1oc(CCCO)cc2ccc(C#Cc3ccsc3)cc12 returned E-sel inducer inactive.
Screening C[C@@H]1CN([C@H](C)CO)C(=O)c2cc(NC(=O)Nc3ccc(F)cc3)ccc2O[C@@H](C)CCCCO[C@H]1CN(C)S(=O)(=O)c1cccs1 returned E-sel inducer inactive, DENV2 CPE rescue 47! and SIRT5 inh inactive.
For CCCN1CCC(NC(=S)Nc2ccc(OC)c(OC)c2)CC1 the results were E-sel inducer inactive, DENV2 CPE rescue inactive and SIRT5 inh inactive.
For C[C@@H]1CN([C@H](C)CO)C(=O)c2cccc(NC(=O)c3ccc(-c4nccs4)cc3)c2O[C@@H]1CN(C)Cc1ccc(-c2ccccc2)cc1 the results were E-sel inducer inactive, DENV2 CPE rescue inactive and SIRT5 inh inactive.
Screening S=c1[nH]nc(CN2CCCCC2)n1Cc1ccccc1 returned DENV2 CPE rescue inactive and SIRT5 inh inactive.
Screening C[C@@H]1CN([C@H](C)CO)S(=O)(=O)c2ccc(C#CC3CCCCC3)cc2O[C@@H]1CN(C)Cc1cccnc1 returned E-sel inducer inactive, DENV2 CPE rescue inactive and SIRT5 inh 99.
CCc1ccc(OCC(=O)OCC(=O)NC2CCCC(C)C2C)cc1 (stereo not drawn) was read as E-sel inducer inactive and DENV2 CPE rescue inactive.
COc1ccc(C(=O)c2c(-c3ccc(OC)cc3)oc3ccc(-c4cc(OC)c(OC)c(OC)c4)cc23)cc1 was read as E-sel inducer inactive, DENV2 CPE rescue inconclusive and SIRT5 inh inactive.
For Cc1nn(C)c(C)c1N1C(=O)c2cccc3c(N)ccc(c23)C1=O the results were E-sel inducer inactive.
Cc1ccc(S(=O)(=O)Nc2ccc3c(c2)CC(=O)N([C@H](C)CO)C[C@H](C)[C@@H](CN(C)C(=O)Nc2cccc4ccccc24)O3)cc1 was read as E-sel inducer inactive, DENV2 CPE rescue 96 and SIRT5 inh inactive.
Screening S=C(NCCc1ccccc1)N/N=C/c1cccs1 returned DENV2 CPE rescue inactive and SIRT5 inh inactive.
Screening O=C(C1CCCC1)N1CCCCN2[C@H](CO)[C@H](c3ccc(C#CC4CC4)cc3)[C@H]2C1 returned DENV2 CPE rescue inactive and SIRT5 inh inactive.
`COc1ccc(C(=O)NC(=S)Nc2ccc(CN3CCOCC3)cc2)cc1Br` gave DENV2 CPE rescue inactive and SIRT5 inh 16.
Screening O=C(NCc1cc(C(F)(F)F)ccc1Cl)c1cccc2c1C(=O)c1ccc(N3CCC(N4CCCCC4)CC3)cc1S2(=O)=O returned E-sel inducer inactive, DENV2 CPE rescue inactive and SIRT5 inh inactive.
`C[C@@H]1CN([C@H](C)CO)C(=O)c2cccc(NC(=O)C3CC3)c2O[C@H]1CN(C)S(=O)(=O)c1cn(C)cn1` gave E-sel inducer inactive, DENV2 CPE rescue inactive and SIRT5 inh inactive.
For COc1ccc(OC)c(C2C(C(=O)Nc3ccc(F)cc3)=C(C)Nc3nc(CCCO)nn32)c1 (stereo not drawn) the results were E-sel inducer inactive, DENV2 CPE rescue inactive and SIRT5 inh inactive.
`O=C(C1CC1)N1CC[C@@H]2[C@H](CO)Nc3ccc(C#Cc4ccc(F)cc4)cc3[C@@H]21` gave E-sel inducer 34 and DENV2 CPE rescue inactive.
Screening O=C(CCc1ccccc1)NC(=S)NCc1ccco1 returned DENV2 CPE rescue inactive and SIRT5 inh inactive.
Screening Cc1cccc(C)c1NC(=O)CN1CCN(C/C=C/c2ccccc2)CC1 returned E-sel inducer inactive, DENV2 CPE rescue inconclusive and SIRT5 inh inactive.
Screening O=C(CN1CCOCC1)N1CCCCN2[C@H](CO)[C@@H](c3ccc(-c4ccccc4)cc3)[C@H]2C1 returned E-sel inducer inactive, DENV2 CPE rescue 54 and SIRT5 inh inactive.
`O=C(C1CCCCC1)N1CC(=O)N2[C@H](CO)[C@H](c3ccc(C#CCc4ccccc4)cc3)[C@H]2C1` gave E-sel inducer inactive, DENV2 CPE rescue 25 and SIRT5 inh inactive.
For CCC(=O)N1CCC1(C)C(=O)Nc1cccc(OC)c1OC (stereo not drawn) the results were E-sel inducer inactive and DENV2 CPE rescue inactive.

High-throughput results from PubChem.
